Reference: ChEMBL document CHEMBL4184251, “Potentiation of the activity of β-lactam antibiotics by farnesol and its derivatives” (Bioorg Med Chem Lett, 2018)
≈ marks a conversion by molar mass, not a printed value.

Tests used:
Staphylococcus aureus [1] = test: Potentiation of ampicillin-induced antimicrobial activity against methicillin-susceptible Staphylococcus aureus ATCC 29213 at 256 ug/ml relative to ampicillin alone; type: functional
Staphylococcus aureus [2] = test: Antimicrobial activity against methicillin-susceptible Staphylococcus aureus ATCC 29213 by micro-dilution method; type: functional
Summary of the method: (§1)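 Broth microdilution MIC in cation-adjusted Mueller-Hinton II medium supplemented with 1% Tween-80 (CAMHB-T), needed to disperse the farnesol-type compounds. Compounds tested from 2 to 2048 μg/mL.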

Staphylococcus aureus [3] = test: Potentiation of ampicillin-induced antimicrobial activity against methicillin-resistant Staphylococcus aureus NRS70 at 256 ug/ml relative to ampicillin alone; type: functional
Staphylococcus aureus [4] = test: Potentiation of oxacillin-induced antimicrobial activity against methicillin-susceptible Staphylococcus aureus ATCC 29213 at 256 ug/ml relative to oxacillin alone; type: functional
Staphylococcus aureus [5] = test: Potentiation of oxacillin-induced antimicrobial activity against methicillin-resistant Staphylococcus aureus NRS70 at 256 ug/ml relative to oxacillin alone; type: functional
Staphylococcus aureus [6] = test: Antimicrobial activity against methicillin-resistant Staphylococcus aureus NRS100 by micro-dilution method; type: functional; summary of the method: as §1
Staphylococcus aureus [7] = test: Potentiation of oxacillin-induced antimicrobial activity against methicillin-resistant Staphylococcus aureus NRS70 at 256 ug/ml (reference value: oxacillin alone MIC = 32 ug/ml); type: functional
Staphylococcus aureus [8] = test: Potentiation of ampicillin-induced antimicrobial activity against methicillin-resistant Staphylococcus aureus NRS123 at 256 ug/ml relative to ampicillin alone; type: functional
Staphylococcus aureus [9] = test: Potentiation of ampicillin-induced antimicrobial activity against methicillin-resistant Staphylococcus aureus NRS70 at 256 ug/ml (reference value: ampicillin alone MIC = 16 ug/ml); type: functional
Staphylococcus aureus [10] = test: Potentiation of oxacillin-induced antimicrobial activity against methicillin-resistant Staphylococcus aureus NRS123 at 256 ug/ml (reference value: oxacillin alone MIC = 24 ug/ml); type: functional
Staphylococcus aureus [11] = test: Potentiation of oxacillin-induced antimicrobial activity against methicillin-resistant Staphylococcus aureus NRS100 at 256 ug/ml (reference value: oxacillin alone MIC = >256 ug/ml); type: functional
Staphylococcus aureus [12] = test: Potentiation of oxacillin-induced antimicrobial activity against methicillin-susceptible Staphylococcus aureus ATCC 29213 at 256 ug/ml (reference value: oxacillin alone MIC = 0.4 ug/ml); type: functional
Staphylococcus aureus [13] = test: Potentiation of ampicillin-induced antimicrobial activity against methicillin-susceptible Staphylococcus aureus ATCC 29213 at 256 ug/ml (reference value: ampicillin alone MIC = 0.5 ug/ml); type: functional
[14] = Solubility in aqueous solution; type: physicochemical; settings: buffer
Staphylococcus aureus [15] = test: Potentiation of ampicillin-induced antimicrobial activity against methicillin-resistant Staphylococcus aureus NRS100 at 256 ug/ml (reference value: ampicillin alone MIC = 16 ug/ml); type: functional
Staphylococcus aureus [16] = test: Antimicrobial activity against methicillin-resistant Staphylococcus aureus NRS123 by micro-dilution method; type: functional; summary of the method: as §1
Staphylococcus aureus [17] = test: Potentiation of ampicillin-induced antimicrobial activity against methicillin-resistant Staphylococcus aureus NRS100 at 256 ug/ml relative to ampicillin alone; type: functional
Staphylococcus aureus [18] = test: Antimicrobial activity against methicillin-resistant Staphylococcus aureus NRS70 by micro-dilution method; type: functional; summary of the method: as §1
Staphylococcus aureus [19] = test: Potentiation of oxacillin-induced antimicrobial activity against methicillin-resistant Staphylococcus aureus NRS70 at 256 ug/ml by checkerboard assay; type: functional
Summary of the method: (§2)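 Checkerboard combination of oxacillin with the farnesol-type compound. Synergy scored by the fractional inhibitory concentration index (FICI).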

Staphylococcus aureus [20] = test: Potentiation of oxacillin-induced antimicrobial activity against methicillin-resistant Staphylococcus aureus NRS100 at 256 ug/ml by checkerboard assay; type: functional; summary of the method: as §2
Staphylococcus aureus [21] = test: Potentiation of ampicillin-induced antimicrobial activity against methicillin-resistant Staphylococcus aureus NRS123 at 256 ug/ml (reference value: ampicillin alone MIC = 12 ug/ml); type: functional
Staphylococcus aureus [22] = test: Potentiation of oxacillin-induced antimicrobial activity against methicillin-resistant Staphylococcus aureus NRS123 at 256 ug/ml relative to oxacillin alone; type: functional
Staphylococcus aureus [23] = test: Potentiation of oxacillin-induced antimicrobial activity against methicillin-resistant Staphylococcus aureus NRS100 at 256 ug/ml relative to oxacillin alone; type: functional

In the case of `CC(C)=CCC/C(C)=C/CC/C(C)=C/CNP(O)(O)=S`, the “fold change (FC)” value (Staphylococcus aureus [1]) is reported as 1, the MIC (Staphylococcus aureus [2]) is reported as 512 µg/mL (≈ 1610 µM) and the “fold change (FC)” value (Staphylococcus aureus [3]) is reported as 2.7. For the same compound, the “fold change (FC)” value (Staphylococcus aureus [4]) was 1, the “fold change (FC)” value (Staphylococcus aureus [5]) was 32 and the MIC (Staphylococcus aureus [6]) was 512 µg/mL (≈ 1610 µM). The MIC (Staphylococcus aureus [7]) was 1 µg/mL, the “fold change (FC)” value (Staphylococcus aureus [8]) was 1.5 and the MIC (Staphylococcus aureus [9]) was 6 µg/mL. For the same compound, the MIC (Staphylococcus aureus [10]) was 16 µg/mL, the MIC (Staphylococcus aureus [11]) was 2 µg/mL and the MIC (Staphylococcus aureus [12]) was 0.4 µg/mL. The MIC (Staphylococcus aureus [13]) was 0.5 µg/mL, the solubility [14] was “Soluble” and the MIC (Staphylococcus aureus [15]) was 3 µg/mL. For the same compound, the MIC (Staphylococcus aureus [16]) was 512 µg/mL (≈ 1610 µM), the “fold change (FC)” value (Staphylococcus aureus [17]) was 5.3 and the MIC (Staphylococcus aureus [18]) was 512 µg/mL (≈ 1610 µM). The “fractional inhibitory concentration index (FICI)” value (Staphylococcus aureus [19]) was 0.53 - 1.13, the “fractional inhibitory concentration index (FICI)” value (Staphylococcus aureus [20]) was 0.53 - 1.13 and the MIC (Staphylococcus aureus [21]) was 8 µg/mL. The “fold change (FC)” value (Staphylococcus aureus [22]) was 1.5 and the “fold change (FC)” value (Staphylococcus aureus [23]) was greater than 128.
